In ChEMBL document CHEMBL1961794, “Regulation of circadian behaviour and metabolism by synthetic REV-ERB agonists” (Nature, 2012):
Active and inactive are the calls of the source. The calls are words filed in the database; no cut-off is given here.

Columns and labels:
Mus musculus [1] = experiment: Change in plasma insulin in diet-induced obese mice over 30 days at 100 mg/kg ip; assay type: functional, organism-based; set-up: dose 100 mg/kg; conditions: C57BL/6
Mus musculus [2] = experiment: Change in plasma glucose in diet-induced obese mice over 30 days at 100 mg/kg ip; assay type: functional, organism-based; set-up: dose 100 mg/kg; conditions: C57BL/6
Mus musculus [3] = experiment: Change in plasma IL-6 in diet-induced obese mice over 30 days at 100 mg/kg ip; assay type: functional, organism-based; set-up: dose 100 mg/kg; conditions: C57BL/6
Mus musculus [4] = experiment: Change in plasma triglycerides in diet-induced obese mice over 30 days at 100 mg/kg ip; assay type: functional, organism-based; set-up: dose 100 mg/kg; conditions: C57BL/6
Mus musculus [5] = experiment: Change in total plasma cholesterol in diet-induced obese mice over 30 days at 100 mg/kg ip; assay type: functional, organism-based; set-up: dose 100 mg/kg; conditions: C57BL/6
Mus musculus [6] = experiment: Change in plasma NEFA (non-esterified fatty acids) in diet-induced obese mice over 30 days at 100 mg/kg ip; assay type: functional, organism-based; set-up: dose 100 mg/kg; conditions: C57BL/6
[7] = Brain concentration after 2 hours at 10mg/kg ip dose (10mg/ml suspension in 10%DMSO/10%Tween80); assay type: ADME, organism-based; conditions: mouse, read-out: Conc_brain
Outline: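 Mice given a single 10mg/kg i.p. dose as a 10mg/ml suspension in 10/10/80 DMSO/Tween80/water. Brain levels (μM) measured at 2h and 8h post injection, with plasma sampled at 1, 2, 4 and 8h. Mean ± s.e.m., n=3.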

[8] = Toxicity in CL57BL6 mice after 7 days treatment at 100 mg/kg b.i.d in hematology screen; assay type: organism-based, C57BL/6; set-up: dose 100 mg/kg; conditions: mouse, in vivo, 168 h
Outline: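 Vehicle-controlled C57Bl6 mice dosed chronically at 100 mg/kg b.i.d. for 7 days. Complete blood count: WBC, neutrophil, lymphocyte, monocyte, eosinophil and basophil counts and percentages; RBC, Hb, HCT, MCV, MCH, MCHC, RDW, platelet count and MPV. Mean ± s.e.m., n=6.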

[9] = Decrease in wheel-running behavior in mice in constant darkness; assay type: functional; conditions: Mus musculus
[10] = target: T1, Nuclear receptor subfamily 1 group D member 1 (Homo sapiens, UniProt P20393); experiment: Increased REV-ERB-alpha LBD dependent repressor activity in HEK293 cell reporter assay; assay type: cell-based; conditions: read-out: IC50
T1 sequence (P20393 whole entry): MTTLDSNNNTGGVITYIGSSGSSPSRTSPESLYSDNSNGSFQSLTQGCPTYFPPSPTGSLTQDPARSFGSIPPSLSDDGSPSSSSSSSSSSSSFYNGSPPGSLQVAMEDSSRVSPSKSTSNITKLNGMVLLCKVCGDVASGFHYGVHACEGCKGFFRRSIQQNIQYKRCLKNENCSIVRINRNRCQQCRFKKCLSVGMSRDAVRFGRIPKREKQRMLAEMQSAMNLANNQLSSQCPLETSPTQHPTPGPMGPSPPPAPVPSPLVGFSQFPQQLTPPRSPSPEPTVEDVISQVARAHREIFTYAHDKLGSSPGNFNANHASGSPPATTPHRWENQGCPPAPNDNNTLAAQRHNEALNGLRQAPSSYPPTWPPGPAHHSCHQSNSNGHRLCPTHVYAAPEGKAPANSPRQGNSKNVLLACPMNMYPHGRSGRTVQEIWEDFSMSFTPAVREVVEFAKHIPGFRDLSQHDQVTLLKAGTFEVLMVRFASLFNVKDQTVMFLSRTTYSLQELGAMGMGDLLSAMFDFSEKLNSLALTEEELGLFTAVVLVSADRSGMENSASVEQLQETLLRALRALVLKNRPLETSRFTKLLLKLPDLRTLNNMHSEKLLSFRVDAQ

Mus musculus [11] = organism: Mus musculus; experiment: Inhibition of circadian oscillations in SCN explants from Per2-luc transgenic mouse; assay type: functional, tissue-based
[12] = Decrease in Srebf1 gene expression; assay type: functional; conditions: Mus musculus, Liver
[13] = target: T1, Nuclear receptor subfamily 1 group D member 1; experiment: REV-ERB-alpha mediated transcriptional suppression at Bmal1 promoter in HEK293 cell reporter assay; assay type: functional, cell-based
Fibroblast = experiment: Inhibition of circadian oscillations in fibroblasts from Per2-luc transgenic mice; assay type: functional, cell-based; conditions: Mus musculus
Outline: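 Fibroblasts (MEFs) were isolated from Per2^luc transgenic mice and treated with 5 μM compound. Circadian oscillation amplitude was followed by continuous bioluminescence recording in two independent experiments.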

[14] = Plasma concentration after 2 hours at 10mg/kg ip dose (10mg/ml suspension in 10%DMSO/10%Tween80); assay type: ADME, organism-based; conditions: mouse, read-out: Conc_plasma
Outline: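 Mice received a single 10 mg/kg i.p. dose as a 10 mg/ml suspension in DMSO/Tween80/water (10/10/80). Plasma was sampled at 1, 2, 4 and 8 h post-injection and drug concentration reported in μM. Mean ± s.e.m., n=3.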

In the case of CCOC(=O)N1CCC(CN(Cc2ccc(Cl)cc2)Cc2ccc([N+](=O)[O-])s2)C1 (stereo not given) [SR9009], the Plasma insulin (Mus musculus [1]) is reported as -35%, the Plasma glucose (Mus musculus [2]) is reported as -19% and the Plasma IL-6 (Mus musculus [3]) is reported as -72%. The Plasma triglyceride (Mus musculus [4]) was -12%, the Plasma cholesterol (Mus musculus [5]) was -47% and the Plasma NEFA (Mus musculus [6]) was -23%.

In the case of CCCCCNC(=O)N1CCC(CN(Cc2ccc(Cl)cc2)Cc2ccc([N+](=O)[O-])s2)C1 (stereo not given) [SR9011], the concentration at 2 h [7] is reported as 240 nM, the Toxicity [8] is reported as “Not Toxic” and the ED50 [9] is reported as 56 mg/kg. For the same compound, the IC50 [10] was 790 nM (agonist), the Reduced_circadian_oscillation (Mus musculus [11]) was “Active” and the ED50 [12] was 67 mg/kg. For the same compound, the IC50 [13] was 620 nM (agonist), the Reduced_circadian_oscillation (Fibroblast) was “Active” and the concentration at 2 h [14] was 530 nM.
